According to ChEMBL document CHEMBL1157974, “C18 dibenzocyclooctadiene lignans from Kadsura philippinensis” (2006):

Columns and labels:
Assay type in all cases: functional
KB = test: Cytotoxicity against human KB cells by MTT assay; conditions: read-out: ED50 (the source's name)
Outline: (§1)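 Cells obtained from ATCC. Cytotoxicity read by MTT [3-(4,5-dimethylthiazol-2-yl)-2,5-diphenyltetrazolium bromide] colorimetric method.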

[1] = Cytotoxicity against human Hepa 59T/VGH cells by MTT assay; conditions: read-out: ED50 (the source's name)
HeLa = test: Cytotoxicity against human HeLa cells by MTT assay; conditions: read-out: ED50 (the source's name); outline: as §1
[2] = test system: Radical scavenging activity; test: Antioxidant activity assessed as DPPH radical scavenging activity at 100 uM
Outline: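 Test compound in 100 mM Tris-HCl (pH 7.4) added to 500 μM DPPH in ethanol (concentration of the added solution), shaken, then left 20 min at room temperature in the dark. Absorbance read at 517 nm by UV-vis spectrophotometer; a table footnote cites a DPPH-HPLC method. Values are mean ± SD of 8 samples.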

Structure (SMILES)	EC50 (KB) [µg/mL]	EC50 [1] [µg/mL]	EC50 (HeLa) [µg/mL]	Activity [2] [%]
COc1c2c(cc3c1-c1c(cc4c(c1OC)OCO4)[C@H](O)[C@@H](C)[C@@H](C)C3)OCO2	≥ 5	≥ 5	≥ 5	
O=C1O[C@H]([C@@H](O)CO)C(O)=C1O				12.5
COc1cc2c(c(O)c1OC)-c1c(cc3c(c1OC)OCO3)[C@H](OC(=O)/C=C/c1ccccc1)[C@H](C)[C@H](C)C2 [1-DEMETHYLKADSUPHILIN A]	≥ 5	≥ 5	≥ 5	
C/C=C(/C)C(=O)O[C@H]1c2cc3c(c(OC)c2-c2c(cc(OC)c(OC)c2O)C[C@@H](C)[C@H]1C)OCO3 [ANGELOYLBINANKADSURIN A]	≥ 5	≥ 5	≥ 5	2.3
COC1=C(OC)C(=O)[C@]23C(=C1)C[C@@H](C)[C@@]2(C)[C@@H](O)c1cc2c(cc13)OCO2 [KADSULIGNAN K]	≥ 5	≥ 5	≥ 5	4.6
COc1cc2c(c(OC)c1OC)-c1c(cc3c(c1OC)OCO3)[C@H](OC(=O)/C=C/c1ccccc1)[C@H](C)[C@H](C)C2 [KADSUPHILINS A]	≥ 5	≥ 5	≥ 5	1.5
COc1c(O)cc2c(c1OC)-c1c(cc3c(c1OC)OCO3)C[C@H](C)[C@H](C)[C@@H]2O [KADSUPHILINS B]	≥ 5	≥ 5	≥ 5	
C/C=C(/C)C(=O)O[C@H]1c2cc3c(c(OC)c2-c2c(cc(OC)c(OC)c2O)[C@H](OC(=O)/C(C)=C\C)[C@](C)(O)[C@H]1C)OCO3 [SCHIZANRIN J]	≥ 5	≥ 5	≥ 5	1.9
